In article PMC7606739 (FASEB journal : official publication of the Federation of …, 2020) one finds IC50 data, which are given here for one molecule.

For assay [1], the target named is T1, human 12-LOX (Human ALOX12) (Homo sapiens, UniProt P18054).
T1 sequence (P18054 1-663): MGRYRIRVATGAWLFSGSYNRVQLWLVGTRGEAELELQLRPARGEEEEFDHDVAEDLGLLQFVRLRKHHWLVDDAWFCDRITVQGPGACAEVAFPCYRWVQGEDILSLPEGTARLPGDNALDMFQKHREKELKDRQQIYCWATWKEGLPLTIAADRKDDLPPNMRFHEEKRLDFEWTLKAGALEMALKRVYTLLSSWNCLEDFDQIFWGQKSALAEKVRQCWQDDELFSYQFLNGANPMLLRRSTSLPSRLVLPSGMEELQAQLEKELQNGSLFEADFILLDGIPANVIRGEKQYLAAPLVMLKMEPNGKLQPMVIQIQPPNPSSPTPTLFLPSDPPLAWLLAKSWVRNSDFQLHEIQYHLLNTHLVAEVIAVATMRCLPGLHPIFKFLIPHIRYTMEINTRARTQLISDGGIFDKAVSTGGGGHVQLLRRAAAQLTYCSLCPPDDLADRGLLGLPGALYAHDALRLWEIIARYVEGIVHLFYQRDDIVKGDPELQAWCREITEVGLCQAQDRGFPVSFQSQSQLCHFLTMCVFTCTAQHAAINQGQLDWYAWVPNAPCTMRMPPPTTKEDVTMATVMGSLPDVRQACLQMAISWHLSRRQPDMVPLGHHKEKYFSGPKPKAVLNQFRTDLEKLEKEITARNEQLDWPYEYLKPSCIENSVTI
In words: biochemical.

Assay [2] addresses T2, zebrafish 12-LOX (zf12-LOX, Alox12) (Danio rerio, UniProt A0ACM8Q0F4).
T2 sequence (A0ACM8Q0F4 1-670): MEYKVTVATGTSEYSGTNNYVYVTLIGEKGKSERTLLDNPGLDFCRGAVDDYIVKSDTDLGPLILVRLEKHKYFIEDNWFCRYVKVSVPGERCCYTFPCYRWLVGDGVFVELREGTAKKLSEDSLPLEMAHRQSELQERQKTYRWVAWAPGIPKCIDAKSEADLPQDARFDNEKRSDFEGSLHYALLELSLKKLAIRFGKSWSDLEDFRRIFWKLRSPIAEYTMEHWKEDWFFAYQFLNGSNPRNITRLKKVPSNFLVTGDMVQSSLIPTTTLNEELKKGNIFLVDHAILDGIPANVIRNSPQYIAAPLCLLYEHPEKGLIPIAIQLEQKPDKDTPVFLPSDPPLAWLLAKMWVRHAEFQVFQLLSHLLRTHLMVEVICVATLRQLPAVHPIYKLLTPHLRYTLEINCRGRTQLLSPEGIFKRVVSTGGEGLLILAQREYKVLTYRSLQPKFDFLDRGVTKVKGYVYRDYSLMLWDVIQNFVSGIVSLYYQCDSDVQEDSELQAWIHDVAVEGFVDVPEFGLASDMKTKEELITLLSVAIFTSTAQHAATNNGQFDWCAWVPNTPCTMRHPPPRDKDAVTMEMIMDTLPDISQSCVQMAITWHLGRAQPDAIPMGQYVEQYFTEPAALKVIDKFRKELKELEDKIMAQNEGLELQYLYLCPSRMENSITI
In words: UV-Vis lipoxygenase rate assay. The format is biochemical. An outline of the steps:
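N-terminal 6xHis-tagged zf12-LOX, expressed from a pFastBac construct, purified on nickel-iminodiacetic acid agarose (>90% pure by SDS-PAGE). Reaction in 25 mM HEPES (pH 8.00), 0.01% Triton X-100, 10 μM arachidonic acid, run as a steady-state kinetic UV-Vis assay. Enzymatic rate measured at six inhibitor concentrations in triplicate; IC50 from a hyperbolic saturation curve fit of rate versus concentration.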

Each structure is given as a SMILES string.

By IC50 is commonly meant the concentration at which inhibition is half-maximal. High values mean weaker potency, low ones greater potency. Turning to `CNc1oc(-c2cccc3ccccc23)nc1C#N` [ML351], the IC50 is more than 50 µM in assay [1] and more than 100 µM in assay [2].
